# Data as given in article PMC3235361 (Biochemistry, 2011).
# Experiments:
# [1] = tested on: differentiated PC-12 cells; assay: Neuroprotection against Aβ42, MTT assay, differentiated PC-12 cells; assay type: cell-based; settings: both isomers to a similar extent, data not shown
# [2] = tested on: rat primary cortical or hippocampal neurons; assay: Toxicity compared with WT Aβ across MTT and LDH assays, rat primary neurons; assay type: cell-based; settings: 10 μM, 48 h
# In short: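 E18 rat cortical or hippocampal neurons on poly-D-lysine in DMEM/10% FBS; 5 μM cytosine arabinoside from 24 h; treated at day 6. HFIP-treated peptide films dissolved in 60 mM NaOH, diluted in medium (final NaOH ≤6 mM), sonicated; 10 μM final, 48 h. MTT: 4 h at 37°C, stop overnight, OD; 3 experiments. LDH release: 6 experiments. 6 wells/point; normalized to NaOH-medium control; ANOVA/Tukey.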
Compound,"protection against Aβ-induced toxicity, MTT (in words) [1]",toxicity compared with the WT Aβ form (in words) [2]
CC(=O)N[C@H](CC[S+](C)[O-])C(=O)O (stereo partly drawn) [Ac-D-Met(O)],significantly protected,–
CC(=O)N[C@@H](CC[S+](C)[O-])C(=O)O (stereo partly drawn) [Ac-L-Met(O)],significantly protected,–
[Met(O)^35]Aβ42 [Aβ42-Met(O)],–,significantly less toxic
